Experimental data as given in article PMC11419141 (bioRxiv, 2024).
“Also recorded” adds a separate entry of the source.

How the values were obtained:
[1] = Total antioxidant capacity; conditions: CUPRAC, Trolox equivalent, at any one concentration tested, n=2
Procedure, shortened: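 Test compounds from DMSO stocks were dispensed acoustically as a 7-concentration series in 384-well plates. Freshly prepared Cu(II)-neocuproine reagent was added, mixed at 650 rpm for 2 min, then incubated sealed at 25 °C. A450 of the Cu(I)-neocuproine chelate was read at 1.5 h and 3 h. A Trolox standard curve was run on every plate, with values expressed as Trolox equivalents (mM). Fold over Trolox was taken as the ratio of linear-regression coefficients; n=2.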

[2] = system: TZM-bl cells; test: Cytotoxicity to cells in the anti-HIV assay; assay type: cell-based; conditions: toxic to cells in anti-HIV assay
[3] = system: Staphylococcus aureus subsp. aureus Rosenbach, ATCC 29213; test: Antibacterial growth assay, S. aureus; assay type: cell-based; conditions: for Antibacterial activity against S. aureus: in higher doses (100 μM); for Inhibition of growth of S. aureus: at a concentration of 11.1 μM
Procedure, shortened: (§1)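 A single colony was grown overnight in cation-adjusted Mueller Hinton broth at 37 °C, 250 rpm, then diluted 100-fold. Cultures were grown for 24 h at 37 °C with test compound as a 7-concentration series. A600 was read, followed by a BacTiter-Glo ATP luminescence read. % growth inhibition was normalized to vancomycin/amikacin positive controls and DMSO negative control.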

[4] = system: Klebsiella pneumoniae subsp. pneumoniae, ATCC 27736; test: Antibacterial growth assay, K. pneumoniae; assay type: cell-based; conditions: at a concentration of 300 μM
Procedure, shortened: as §1

[5] = system: Nrf2-ARE signaling pathway in HepG2-ARE-Luc cells; test: ARE-Luciferase reporter assay for Nrf2 activation in HepG2 cell line; assay type: cell-based; conditions: Figure 5B at 10 μM
Procedure, shortened: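 HepG2 cells stably carrying an ARE-driven firefly luciferase reporter, seeded at 10,000 cells/well in complete medium (384-well). Test compounds given as a 7-concentration series for 18 h at 37 °C, 5% CO2. Controls were TBHQ and sulforaphane (positive) and DMSO vehicle. Luminescence was read after Steady-Glo for 30 min. Fold induction was taken as treated/vehicle ×100, with vehicle set at 100%; n=2.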

[6] = system: HepG2 cell line; test: Compound cytotoxicity in ARE assay in HepG2 cell line; assay type: cell-based
[7] = system: CXCR4-dependent NL4-3 virus; test: Anti-HIV TZM-bl assay, NL4-3 virus; assay type: cell-based, HIV-1; conditions: concentration not stated (any one concentration, Figure 6)
Procedure, shortened: (§2)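 TZM-bl cells (HeLa-derived; CD4, CCR5 and CXCR4; Tat-driven luciferase) kept in DMEM with 10% heat-inactivated FBS and gentamicin. Cells seeded at 5000/well onto test compound, then given virus with 8 μg/ml DEAE-dextran. Inoculum was 150,000 RLU equivalents for NL4-3 and 20,000 for BaL.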

[8] = system: CCR5-dependent BaL virus; test: Anti-HIV TZM-bl assay, BaL virus; assay type: cell-based, HIV-1; conditions: concentration not stated (any one concentration, Figure 6)
Procedure, shortened: as §2

[9] = system: Mycobacterium smegmatis; test: Antibacterial growth assay, M. smegmatis; assay type: cell-based; conditions: at a high concentration of 300 μM
Procedure, shortened: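 Mycobacterium smegmatis grown in Middlebrook 7H9 with OADC at 37 °C, 250 rpm, with test compound as a 7-concentration series. A600 read at 24 h and 48 h, then an ATP luminescence read with BacTiter-Glo. % growth inhibition normalized to vancomycin/amikacin positive controls and DMSO negative control.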

## O=c1c(O[C@@H]2O[C@H](CO)[C@H](O)[C@H](O)[C@H]2O)c(-c2ccc(O)c(O)c2)oc2cc(O)cc(O)c12 [Hyperoside (Quercetin 3-galactoside), Hyperoside (quercetin 3-galactoside)]
[1]
  Total antioxidant capacity (TAC) relative to Trolox: greater than 5 fold

## COc1cc(-c2oc3cc(O)cc(O)c3c(=O)c2O)ccc1O [Isorhamnetin]
[1]
  Total antioxidant capacity (TAC) relative to Trolox: greater than 5 fold
[2]
  Cytotoxicity concentration: 3.042 ± 0.27 µM

## OC[C@H]1O[C@@H](O[C@H]2[C@H](Oc3cc4c(O)cc(O)cc4[o+]c3-c3ccc(O)c(O)c3)O[C@H](CO)[C@@H](O)[C@@H]2O)[C@H](O)[C@@H](O)[C@@H]1O [Cyanidin 3-O-sophoroside]
[1]
  Total antioxidant capacity (TAC) relative to Trolox: greater than 5 fold
[3]
  Antibacterial activity against S. aureus: showed antibacterial activity
[4]
  Inhibition of growth of K. pneumoniae: more than 50%

## O=c1c(O[C@@H]2O[C@H](CO)[C@@H](O)[C@H](O)[C@H]2O)c(-c2ccc(O)cc2)oc2cc(O)cc(O)c12 [Kaempferol 3-glucoside, Kaempferol 3-glucoside (astragalin)]
[1]
  Total antioxidant capacity (TAC) relative to Trolox: on the same range as Trolox

## OC[C@H]1O[C@@H](Oc2cc3c(O)cc(O)cc3[o+]c2-c2ccc(O)c(O)c2)[C@H](O)[C@@H](O)[C@H]1O [Cyanidin 3-O-galactoside]
[1]
  Total antioxidant capacity (TAC) relative to Trolox: greater than 5 fold

## OC[C@H]1O[C@@H](Oc2cc3c(O)cc(O)cc3[o+]c2-c2ccc(O)c(O)c2)[C@H](O)[C@@H](O)[C@@H]1O [Cyanidin 3-O-glucoside]
[1]
  Total antioxidant capacity (TAC) relative to Trolox: greater than 5 fold
[3]
  Inhibition of growth of S. aureus: more than 50%

## O=c1c(O)c(-c2ccc(O)c(O)c2)oc2cc(O)cc(O)c12 [Quercetin]
[1]
  Total antioxidant capacity (TAC) relative to Trolox: greater than 5 fold
[5]
  ARE activation: activated ARE activity
[6]
  Cytotoxicity to the cells in ARE assay: non-cytotoxic to the cells
[7]
  Inhibition of HIV strain NL4-3: more than 65%
[8]
  Inhibition of HIV strain BaL: didn’t significantly inhibit
[2]
  Cytotoxicity concentration: 26.41 ± 3.91 µM
[3]
  Antibacterial activity against S. aureus: showed antibacterial activity

## OC[C@H]1O[C@@H](Oc2cc3c(O[C@@H]4O[C@H](CO)[C@@H](O)[C@H](O)[C@H]4O)cc(O)cc3[o+]c2-c2ccc(O)c(O)c2)[C@H](O)[C@@H](O)[C@@H]1O [Cyanidin 3,5-O-diglucoside]
[1]
  Total antioxidant capacity (TAC) relative to Trolox: greater than 5 fold

## OC[C@H]1O[C@@H](Oc2cc3c(O)cc(O)cc3[o+]c2-c2ccc(O)c(O)c2)[C@H](O[C@@H]2OC[C@@H](O)[C@H](O)[C@H]2O)[C@@H](O)[C@@H]1O [Cyanidin 3-O-sambubioside]
[1]
  Total antioxidant capacity (TAC) relative to Trolox: greater than 5 fold
[3]
  Antibacterial activity against S. aureus: showed antibacterial activity
[9]
  Inhibition of M. smegmatis: more than 50%

## O=C(O)C=Cc1ccc(O)cc1 [p-Coumaric acid]
[1]
  Total antioxidant capacity (TAC) relative to Trolox: on the same range as Trolox

## O=C(O)c1cc(O)c(O)c(O)c1 [Gallic acid]
[1]
  Total antioxidant capacity (TAC) relative to Trolox: greater than 5 fold
[2]
  Cytotoxicity concentration: 80.42 ± 0.57 µM

## O=C1C[C@@H](c2ccc(O)cc2)Oc2cc(O)cc(O)c21 [Naringenin]
[1]
  Total antioxidant capacity (TAC) relative to Trolox: on the same range as Trolox
[5]
  ARE activation: activated ARE activity
[6]
  Cytotoxicity to the cells in ARE assay: non-cytotoxic to cells

## COc1cc(-c2[o+]c3cc(O)cc(O)c3cc2O[C@@H]2O[C@H](CO)[C@@H](O)[C@H](O)[C@H]2O)ccc1O [Peonidin 3-O-glucoside]
[3]
  Antibacterial activity against S. aureus: showed antibacterial activity
[4]
  Inhibition of growth of K. pneumoniae: more than 50%

## O=c1cc(-c2ccc(O)c(O)c2)oc2cc(O)cc(O)c12 [Luteolin]
[5]
  ARE activation: activated ARE activity
[7]
  Inhibition of HIV strain NL4-3: more than 90%
[8]
  Inhibition of HIV strain BaL: more than 90%
[2]
  Cytotoxicity concentration: 4.28 ± 0.45 µM

## C[C@H]1O[C@H](OC[C@H]2O[C@@H](Oc3c(-c4ccc(O)cc4)oc4cc(O)cc(O)c4c3=O)[C@H](O)[C@@H](O)[C@@H]2O)[C@@H](O)[C@@H](O)[C@@H]1O [Kaempferol 3-O-rutinoside]
[1]
  Total antioxidant capacity (TAC) relative to Trolox: on the same range as Trolox

## OC[C@H]1O[C@@H](Oc2cc3c(O)cc(O)cc3[o+]c2-c2ccc(O)cc2)[C@H](O)[C@@H](O)[C@@H]1O [Pelargonidin 3-O-glucoside]
[3]
  Antibacterial activity against S. aureus: showed antibacterial activity
[4]
  Inhibition of growth of K. pneumoniae: more than 50%

## Oc1cc(O)c2c(c1)O[C@H](c1ccc(O)c(O)c1)[C@H](O)C2 [(-)-Epicatechin]
[3]; Staphylococcus aureus, ATCC29213, read-out: Inhibition against S. aureus
  inhibition at 300 µM: > 50%

## C[C@@H]1O[C@@H](OC[C@H]2O[C@@H](Oc3cc4c(O)cc(O)cc4[o+]c3-c3cc(O)c(O)c(O)c3)[C@H](O)[C@@H](O)[C@@H]2O)[C@H](O)[C@H](O)[C@H]1O [Delphinidin 3-O-rutinoside]
[1]
  Total antioxidant capacity (TAC) relative to Trolox: greater than 5 fold
[3]
  Inhibition of growth of S. aureus: more than 50%

## COc1cc(-c2oc3cc(O)cc(O)c3c(=O)c2O[C@@H]2O[C@H](CO)[C@@H](O)[C@H](O)[C@H]2O)ccc1O [Isorhamnetin 3-O-glucoside]
[1]
  Total antioxidant capacity (TAC) relative to Trolox: on the same range as Trolox
[5]
  ARE activation: activated ARE activity
[6]
  Cytotoxicity to the cells in ARE assay: non-cytotoxic to the cells

## O=c1c(O)c(-c2ccc(O)cc2)oc2cc(O)cc(O)c12 [Kaempferol]
[5]
  ARE activation: activated ARE activity; also recorded: highest level of ARE activation
[6]
  Cytotoxicity to the cells in ARE assay: non-cytotoxic to the cells
[7]
  Inhibition of HIV strain NL4-3: more than 65%
[8]
  Inhibition of HIV strain BaL: didn’t significantly inhibit
[2]
  Cytotoxicity concentration: 11.00 ± 0.62 µM

## O=C(/C=C/c1ccc(O)c(O)c1)O[C@@H]1C[C@@](O)(C(=O)O)C[C@@H](O)[C@@H]1O [Neochlorogenic acid (3-caffeoylquinic acid)]
[1]
  Total antioxidant capacity (TAC) relative to Trolox: greater than 5 fold

## O=c1c(O)c(-c2cc(O)c(O)c(O)c2)oc2cc(O)cc(O)c12 [Myricetin]
[1]
  Total antioxidant capacity (TAC) relative to Trolox: greater than 5 fold
[2]
  Cytotoxicity concentration: higher than 100 μM

## COc1cc(/C=C/C(=O)O)ccc1O [Ferulic acid]
[1]
  Total antioxidant capacity (TAC) relative to Trolox: on the same range as Trolox

## C[C@@H]1O[C@@H](OC[C@H]2O[C@@H](Oc3cc4c(O)cc(O)cc4[o+]c3-c3ccc(O)c(O)c3)[C@H](O)[C@@H](O)[C@@H]2O)[C@H](O)[C@H](O)[C@H]1O [Cyanidin 3-O-rutinoside]
[1]
  Total antioxidant capacity (TAC) relative to Trolox: greater than 5 fold
[3]
  Inhibition of growth of S. aureus: more than 50%
[9]
  Inhibition of M. smegmatis: more than 50%

## O=c1c(O[C@@H]2O[C@H](CO)[C@@H](O)[C@H](O)[C@H]2O)c(-c2ccc(O)c(O)c2)oc2cc(O)cc(O)c12 [Quercetin-3-β-D-glucoside (hirsutrin), Quercetin-3-β-D-glucoside]
[1]
  Total antioxidant capacity (TAC) relative to Trolox: greater than 5 fold
